This passage reports inhibition in vivo, Activity and UI results from ChEMBL document CHEMBL1138278, “Aromatic amide derivatives of 5,6-dimethoxy-2,3-dihydro-1H-inden(-1-yl)acetic acid as anti-inflammatory agents free of ulcerogenic liability” (Bioorg Med Chem Lett, 2007).

In data set [1] the test system is Rattus norvegicus. Put plainly: Antiinflammatory in SKF-525A pretreated Wistar rat assessed as inhibition of carrageenan-induced paw edema at 100 mg/kg, po after 3 hrs. It counts as functional. Background: Carrageenan injected into the paw causes an acute inflammation.
Data set [2] has as its system Rattus norvegicus. Put plainly: Antiinflammatory in SKF-525A pretreated Wistar rat assessed as inhibition of carrageenan-induced paw edema at 100 mg/kg, po after 24 hrs. It counts as functional.
In data set [3] the test system is Rattus norvegicus. Put plainly: Antiarthritic activity against adjuvant-induced arthritis in Wistar rat assessed as inhibition of paw edema at 100 mg/kg, po on day 8. It counts as functional. Conditions: 192 h. The method, boiled down: (§1)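 Male Wistar rats (160 ± 10 g) dosed orally once daily for 14 days, from the day before injecting 0.1 ml Freund's complete adjuvant into the subplantar surface of the right hind paw. Paw swelling, including the uninjected left paw, and body weight recorded. Means ± SEM, n = 6; p < 0.05 versus control.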

Data set [4] relates to Rattus norvegicus. The data set is described as follows: Antipyretic activity against LPS-induced pyresis in Wistar rat assessed as change in rectal temperature at 100 mg/kg, po after 4 hrs. It counts as functional. The gist of the method: (§2)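 Male Wistar rats (170 ± 20 g) dosed orally: test agents at 100 mg/kg, indomethacin and aspirin at 10 mg/kg and 100 mg/kg. Half an hour later, LPS in apyrogenic saline given at 100 µg/kg i.p. Rectal temperature taken by telethermometer probe immediately before LPS and hourly from 1 to 7 h after. Change in temperature reported; means ± SEM, n = 6.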

The test system of data set [5] is Rattus norvegicus. Put plainly: Antiarthritic activity against adjuvant-induced arthritis in Wistar rat assessed as inhibition of paw edema at 100 mg/kg, po on day 13. In kind it is functional. The following applies: 312 h. The gist of the method: as §1
Data set [6] has as its system Mus musculus. Put plainly: Analgesic activity in Swiss Albino mouse assessed as number of acetic acid-induced writhing at 100 mg/kg, po after 1 hr relative to control. In kind it is functional. The gist of the method:
(§3)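 Mice dosed orally; one hour later injected i.p. with 1% v/v acetic acid at 0.1 ml/10 g. Writhings counted over 15 min, starting five minutes after injection. Means ± SEM, n = 6; p < 0.05 versus control group.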
(In general: In writhing tests, fewer writhes than in controls are read as antinociception.)

Data set [7] deals with Rattus norvegicus. The data set is described as follows: Antiinflammatory in SKF-525A pretreated Wistar rat assessed as inhibition of carrageenan-induced paw edema at 100 mg/kg, po after 1 hr. In kind it is functional.
In data set [8] the test system is Rattus norvegicus. Put plainly: Antipyretic activity against LPS-induced pyresis in Wistar rat assessed as change in rectal temperature at 100 mg/kg, po after 1 hr. In kind it is functional. The method, boiled down:
as §2

The subject of data set [9] is Rattus norvegicus. The data set is described as follows: Antiinflammatory activity in Wistar rat assessed as inhibition of carrageenan-induced paw edema at 100 mg/kg, after 2 hrs. It counts as functional. The method, boiled down: (§4)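 Male Wistar rats (170 ± 20 g) dosed orally: test agents at 100 mg/kg, reference at 10 mg/kg. One hour later, 0.1 ml of 1% carrageenan injected subplantar into the right hind paw.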

For data set [10], the system named is Rattus norvegicus. The data set is described as follows: Antiinflammatory activity in Wistar rat assessed as inhibition of carrageenan-induced paw edema at 100 mg/kg, after 3 hrs. It counts as functional. The gist of the method: as §4
The test system of data set [11] is Rattus norvegicus. Put plainly: Antiinflammatory activity in Wistar rat assessed as inhibition of carrageenan-induced paw edema at 100 mg/kg, after 24 hrs. In kind it is functional. The gist of the method:
as §4

Data set [12] has as its system Rattus norvegicus. The data set is described as follows: Antiinflammatory in SKF-525A pretreated Wistar rat assessed as inhibition of carrageenan-induced paw edema at 100 mg/kg, po after 6 hrs. In kind it is functional.
Data set [13] relates to Rattus norvegicus. The data set is described as follows: Antipyretic activity against LPS-induced pyresis in Wistar rat assessed as change in rectal temperature at 100 mg/kg, po after 6 hrs. It counts as functional. The gist of the method: as §2
The test system of data set [14] is Rattus norvegicus. The data set is described as follows: Antiarthritic activity against adjuvant-induced arthritis in Wistar rat assessed as inhibition of paw edema at 100 mg/kg, po on day 3. In kind it is functional. The following applies: 72 h. The gist of the method: as §1
The subject of data set [15] is Rattus norvegicus. Put plainly: Antiinflammatory activity in Wistar rat assessed as inhibition of carrageenan-induced paw edema at 100 mg/kg, after 4 hrs. It counts as functional. The gist of the method: as §4
The test system of data set [16] is Rattus norvegicus. Put plainly: Antiinflammatory in SKF-525A pretreated Wistar rat assessed as inhibition of carrageenan-induced paw edema at 100 mg/kg, po after 4 hrs. It counts as functional.
Data set [17] deals with Rattus norvegicus. The data set is described as follows: Antiinflammatory activity in Wistar rat assessed as inhibition of carrageenan-induced paw edema at 100 mg/kg, after 1 hr. It counts as functional. The method, boiled down: as §4
Data set [18] concerns Rattus norvegicus. Put plainly: Antipyretic activity against LPS-induced pyresis in Wistar rat assessed as change in rectal temperature at 100 mg/kg, po after 5 hrs. In kind it is functional. The method, boiled down: as §2
In data set [19] the test system is Rattus norvegicus. Put plainly: Antipyretic activity against LPS-induced pyresis in Wistar rat assessed as change in rectal temperature at 100 mg/kg, po after 2 hrs. In kind it is functional. The gist of the method: as §2
In data set [20] the test system is Rattus norvegicus. Put plainly: Toxicity in 24 hrs fasted Wistar rat assessed as ulcer index at 100 mg/kg, po after 6 hrs. In kind it is organism-based. The following applies: in vivo. Also noted: dose 100 mg/kg, route oral. The gist of the method:
(§5)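 Male Wistar rats (175 ± 25 g) fasted 24 h and dosed orally. Acute arm: test agents at 100 mg/kg, indomethacin at 30 mg/kg; rats killed after 6 h, stomachs opened along the greater curvature and scored for ulcers. Chronic arm: 14-day dosing, stomachs examined post mortem at the end of the arthritis study. Ulcer index means ± SEM, n = 4.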

Data set [21] concerns Rattus norvegicus. The data set is described as follows: Antipyretic activity against LPS-induced pyresis in Wistar rat assessed as change in rectal temperature at 100 mg/kg, po after 7 hrs. It counts as functional. The gist of the method: as §2
Data set [22] deals with Mus musculus. Put plainly: Analgesic activity in Swiss Albino mouse assessed as inhibition of acetic acid-induced writhing responses at 100 mg/kg, po after 1 hr. In kind it is functional. The gist of the method: as §3
Data set [23] has as its system Rattus norvegicus. Put plainly: Antipyretic activity against LPS-induced pyresis in Wistar rat assessed as change in rectal temperature at 100 mg/kg, po after 3 hrs. It counts as functional. The gist of the method: as §2
Data set [24] concerns Rattus norvegicus. The data set is described as follows: Antiarthritic activity against adjuvant-induced arthritis in Wistar rat assessed as weight change at 100 mg/kg, po. It counts as functional. The gist of the method:
as §1

In data set [25] the test system is Rattus norvegicus. Put plainly: Antiinflammatory in SKF-525A pretreated Wistar rat assessed as inhibition of carrageenan-induced paw edema at 100 mg/kg, po after 2 hrs. It counts as functional.
Data set [26] concerns Rattus norvegicus. The data set is described as follows: Antiinflammatory activity in Wistar rat assessed as inhibition of carrageenan-induced paw edema at 100 mg/kg, after 6 hrs. It counts as functional. The method, boiled down: as §4
Data set [27] has as its system Rattus norvegicus. The data set is described as follows: Toxicity in 24 hrs fasted Wistar rat assessed as ulcer index at 100 mg/kg, po after 14 days. In kind it is organism-based. Details: dose 100 mg/kg, route oral. Conditions: in vivo, 336 h. The method, boiled down: as §5

SMILES strings stand for the structures.

Usually inhibition in vivo stands for the relative decrease from the control value, in per cent. In the case of `COc1cc2c(cc1OC)C(CC(=O)Nc1ccc(Cl)cc1)CC2` (configuration not stated), the inhibition in vivo at 100 mg/kg in data set [1] stood at 56.7%; in [2], 68.2%; in data set [3], 8.08%; in data set [5], 4.69%; in [7], 64.3%; in data set [9], 63%. Moreover, the inhibition in vivo at 100 mg/kg in [10] was determined as 60.9%; in data set [11], 70%; in data set [12], 59.6%; in [14] it was 28.6%; in [15], 60.9%; in data set [16] it was 57.9%. Moreover, the inhibition in vivo at 100 mg/kg in data set [17] was 71.9%; in data set [22] it was 73.5%; in data set [25], 56.1%; in data set [26] it was 61.1%. Also, the Activity is -0.11 °C in data set [4]; 9.17 in data set [6]; -0.47 °C in data set [8]; 0.41 °C in data set [13]; 0.17 °C in data set [18]; -1.69 °C in [19]. Also, the Activity was 0.4 °C in data set [21], -0.54 °C in [23] and 3.51 g in data set [24]. For the same compound, the UI in [20] was 0.

In the case of `COc1cc2c(cc1OC)C(CC(=O)Nc1cccc(Cl)c1)CC2` (configuration not stated), the inhibition in vivo at 100 mg/kg in data set [3] came to 25.8%; in [5], 35.7%; in [9], 28%; in data set [10], 24.6%; in data set [11] it was 63.3%; in [14], 37.5%. The inhibition in vivo at 100 mg/kg came to 25.8% in data set [15], 31.2% in data set [17], 51.5% in [22] and 38.9% in [26]. The Activity in [4] is 0.05 °C; in data set [6], 16.83; in [8], -0.35 °C; in data set [13] it was 0.44 °C; in data set [18], 0.23 °C; in [19], -1.62 °C. Also, the Activity in data set [21] is 0.42 °C; in data set [23] it was -0.24 °C; in [24] it was 7.21 g. Besides, the UI in data set [20] and in data set [27] was 0 in each case.
